Calls of active or inactive are those of the source. The rule behind the calls is not given here.

One data set relates to SK-OV-3. Put plainly: Growth inhibition of human SKOV3 cells assessed as cell viability after 96 hrs by Cell Titre Glo assay. It counts as functional. Particulars: SK-OV-3, 96 h.
The target in data set [1] is Phosphatidylinositol 4,5-bisphosphate 3-kinase catalytic subunit alpha isoform (Homo sapiens) (UniProt P42336). Particulars: SK-OV-3, 500 nM.
Data set [2] shares this target. Particulars: SK-OV-3, 1 to 1000 nM.
The next data set has as its system MCF7. Description: Growth inhibition of human MCF7 cells assessed as cell viability after 96 hrs by Cell Titre Glo assay. It counts as functional. Particulars: MCF7, 96 h.
Data set [3] has as its target Phosphatidylinositol 4-phosphate 3-kinase C2 domain-containing subunit alpha (Homo sapiens, UniProt O00443). Description: Inhibition of PI3KC2A (unknown origin) by ADP-GLO assay. The gist of the method:
(§1)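 Reaction Biology panel using ADP-Glo format at 10 μM ATP. Substrate was sphingosine for SPHK1 and SPHK2, and phosphatidylinositol for the other enzymes.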
(ADP-Glo first removes unused ATP, then detects ADP through luciferase.)

In data set [4] the target is Phosphatidylinositol 3-kinase catalytic subunit type 3 (Homo sapiens, UniProt Q8NEB9). Description: Inhibition of PI3KC3 (unknown origin) by ADP-GLO assay. The method in brief:
as §1

In data set [5] the target is Phosphatidylinositol 4,5-bisphosphate 3-kinase catalytic subunit alpha isoform (Homo sapiens) (UniProt P42336). Particulars: SK-OV-3, 500 nM. The source holds these as a separate data set.
In data set [6] the target is T1, Phosphatidylinositol 4,5-bisphosphate 3-kinase catalytic subunit beta isoform (Homo sapiens, UniProt P42338). Put plainly: Binding affinity to human PI3Kbeta after 1 hr by MALDI TOF/TOF mass spectrometry. The gist of the method:
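Compound incubated with recombinant PI3K isoform enzyme at a 10:1 compound-to-enzyme molar ratio, room temperature, 1 h; covalent adduct formation read by mass spectrometry.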

For the next data set, the target named is T2, Sphingosine kinase 2 (Homo sapiens, UniProt Q9NRA0).
T2 sequence (Q9NRA0 whole entry): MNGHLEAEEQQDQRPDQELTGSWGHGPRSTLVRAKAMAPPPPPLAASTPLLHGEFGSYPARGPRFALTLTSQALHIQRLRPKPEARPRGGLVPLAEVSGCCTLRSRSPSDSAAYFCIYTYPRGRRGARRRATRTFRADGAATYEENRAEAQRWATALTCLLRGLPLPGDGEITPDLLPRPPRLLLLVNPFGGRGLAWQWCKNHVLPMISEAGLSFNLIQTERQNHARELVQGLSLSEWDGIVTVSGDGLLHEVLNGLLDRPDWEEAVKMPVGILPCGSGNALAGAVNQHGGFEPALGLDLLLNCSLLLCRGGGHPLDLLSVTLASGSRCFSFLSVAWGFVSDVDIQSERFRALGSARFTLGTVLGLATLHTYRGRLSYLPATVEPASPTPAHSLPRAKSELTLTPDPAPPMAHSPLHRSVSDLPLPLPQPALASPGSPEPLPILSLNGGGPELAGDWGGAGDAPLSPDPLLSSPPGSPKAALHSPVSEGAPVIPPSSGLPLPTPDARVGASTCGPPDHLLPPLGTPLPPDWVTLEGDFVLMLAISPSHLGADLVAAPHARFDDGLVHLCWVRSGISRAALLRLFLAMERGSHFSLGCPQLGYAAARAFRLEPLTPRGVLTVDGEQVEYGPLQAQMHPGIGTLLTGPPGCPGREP
Description: Inhibition of SPHK2 (unknown origin) by ADP-GLO assay. The gist of the method: as §1

Data set [7] deals with Phosphatidylinositol 4-kinase alpha (Homo sapiens, UniProt P42356). Put plainly: Inhibition of PI4Kalpha (unknown origin) by ADP-GLO assay. The gist of the method:
as §1

Data set [8] addresses Phosphatidylinositol 4-kinase beta (Homo sapiens, UniProt Q9UBF8). Put plainly: Inhibition of PI4Kbeta (unknown origin) by ADP-GLO assay. The gist of the method: as §1
In data set [9] the target is T1, Phosphatidylinositol 4,5-bisphosphate 3-kinase catalytic subunit beta isoform. Description: Inhibition of PI3Kbeta (unknown origin) by HTRF assay. The method in brief: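 PI3Kβ tested in a 10-concentration curve, 3-fold serial dilution starting at 1 μM, at 10 μM ATP. Substrate phosphatidylinositol 4,5-bisphosphate, HTRF read-out. Value reported as apparent IC50 from an end-point assay.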
(In general: TR-FRET usually uses a lanthanide donor and a delayed reading to cut background.)

The next data set concerns the target Sphingosine kinase 1 (Homo sapiens, UniProt Q9NYA1). Description: Inhibition of SPHK1 (unknown origin) by ADP-GLO assay. The gist of the method: as §1
Data set [10] has as its system Mus musculus. Description: In vivo inhibition of PI3Kalpha in nude nu/nu mouse spleen assessed as inhibition of Akt Ser473 phosphorylation at 100 mg/kg, ip qd administered for 5 consecutive days measured 1 to 4 hrs post last dose by immunoblotting method. The data set is classed as functional, organism-based. The arrangement: dose 100 mg/kg. The method in brief:
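Female nu/nu mice (n = 3/group) dosed ip at 100 mg/kg once daily for 5 days. Spleens collected 1, 4 and 24 h post last dose, frozen, then homogenized in extraction buffer with protease and phosphatase inhibitors. Lysates immunoblotted for P-Akt Ser473.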
Background: Immunoblotting shows a protein as a band on a membrane.

Data set [11] deals with Mus musculus. Description: In vivo inhibition of PI3Kalpha in nude nu/nu mouse assessed as free P110alpha levels at 100 mg/kg, ip qd administered for 5 consecutive days measured 1 to 4 hrs post last dose by immunoblot method. The data set is classed as functional, organism-based. Also on record: dose 100 mg/kg. The method in brief: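 Female nu/nu mice (n = 3/group) dosed ip at 100 mg/kg once daily for 5 days. Spleens harvested 1, 4 and 24 h after the last dose and homogenized. Lysate (150 μg protein) incubated with a biotinylated covalent probe at 1 μM for 1 h at RT, then immunoprecipitated with anti-p110α overnight at 4 °C. Immunoblot: streptavidin signal normalized to total p110α, expressed as % of vehicle.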

Data set [12] deals with Phosphatidylinositol 4,5-bisphosphate 3-kinase catalytic subunit gamma isoform (Homo sapiens, UniProt P48736). Description: Inhibition of PI3Kgamma (unknown origin) by HTRF assay. The method in brief: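 Contract lab panel, end-point HTRF format with phosphatidylinositol 4,5-bisphosphate as substrate and 10 μM ATP. Ten-point curve, 3-fold serial dilutions starting at 1 μM. Reported as an apparent IC50 (IC50App).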

The target of data set [13] is T3, Phosphatidylinositol 4,5-bisphosphate 3-kinase catalytic subunit delta isoform (Homo sapiens, UniProt O00329).
T3 sequence (O00329 whole entry): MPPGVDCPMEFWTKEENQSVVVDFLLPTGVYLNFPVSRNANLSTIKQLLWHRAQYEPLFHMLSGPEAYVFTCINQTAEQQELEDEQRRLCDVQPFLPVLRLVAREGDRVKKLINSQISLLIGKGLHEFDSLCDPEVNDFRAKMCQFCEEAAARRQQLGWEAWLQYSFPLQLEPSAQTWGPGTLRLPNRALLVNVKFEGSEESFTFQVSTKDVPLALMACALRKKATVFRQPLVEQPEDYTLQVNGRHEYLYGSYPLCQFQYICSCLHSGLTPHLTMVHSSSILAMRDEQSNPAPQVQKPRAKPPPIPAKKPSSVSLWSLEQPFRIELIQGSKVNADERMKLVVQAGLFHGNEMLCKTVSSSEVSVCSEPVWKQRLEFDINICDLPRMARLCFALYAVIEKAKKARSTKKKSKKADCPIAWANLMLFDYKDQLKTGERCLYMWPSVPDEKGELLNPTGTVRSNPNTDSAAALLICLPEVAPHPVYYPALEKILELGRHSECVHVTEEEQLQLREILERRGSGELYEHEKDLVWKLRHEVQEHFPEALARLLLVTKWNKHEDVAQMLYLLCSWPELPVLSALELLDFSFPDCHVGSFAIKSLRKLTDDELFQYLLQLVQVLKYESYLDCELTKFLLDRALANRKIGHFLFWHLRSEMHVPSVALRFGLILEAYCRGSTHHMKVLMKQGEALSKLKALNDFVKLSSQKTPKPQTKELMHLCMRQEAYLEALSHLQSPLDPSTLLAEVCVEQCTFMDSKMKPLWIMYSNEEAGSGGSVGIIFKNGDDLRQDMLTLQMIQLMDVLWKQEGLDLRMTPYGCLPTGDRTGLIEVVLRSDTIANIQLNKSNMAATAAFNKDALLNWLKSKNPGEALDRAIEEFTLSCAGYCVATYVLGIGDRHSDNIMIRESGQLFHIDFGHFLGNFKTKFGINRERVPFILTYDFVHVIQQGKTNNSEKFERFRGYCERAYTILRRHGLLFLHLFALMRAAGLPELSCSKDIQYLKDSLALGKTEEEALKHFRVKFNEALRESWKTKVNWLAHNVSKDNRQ
Description: Inhibition of PI3Kdelta (unknown origin) by HTRF assay.

The next data set has as its system Plasma. Put plainly: Plasma protein binding in human albumin-depleted plasma after 1 to 3 hrs by MALDI TOF/TOF mass spectrometry. The data set is classed as ADME, cell-free. The method in brief:
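Human plasma albumin-depleted, not fully, and diluted to 1 mg/mL. A 10 mM DMSO compound stock diluted 1:10 into it; incubated at 37 °C for 1 or 3 h. Samples desalted on C4 tips and analysed by MALDI TOF/TOF (sinapinic acid matrix, ovalbumin internal standard) for mass shifts.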

Chain of Phosphatidylinositol 4,5-bisphosphate 3-kinase catalytic subunit alpha isoform (Homo sapiens) (P42336 whole entry, canonical isoform): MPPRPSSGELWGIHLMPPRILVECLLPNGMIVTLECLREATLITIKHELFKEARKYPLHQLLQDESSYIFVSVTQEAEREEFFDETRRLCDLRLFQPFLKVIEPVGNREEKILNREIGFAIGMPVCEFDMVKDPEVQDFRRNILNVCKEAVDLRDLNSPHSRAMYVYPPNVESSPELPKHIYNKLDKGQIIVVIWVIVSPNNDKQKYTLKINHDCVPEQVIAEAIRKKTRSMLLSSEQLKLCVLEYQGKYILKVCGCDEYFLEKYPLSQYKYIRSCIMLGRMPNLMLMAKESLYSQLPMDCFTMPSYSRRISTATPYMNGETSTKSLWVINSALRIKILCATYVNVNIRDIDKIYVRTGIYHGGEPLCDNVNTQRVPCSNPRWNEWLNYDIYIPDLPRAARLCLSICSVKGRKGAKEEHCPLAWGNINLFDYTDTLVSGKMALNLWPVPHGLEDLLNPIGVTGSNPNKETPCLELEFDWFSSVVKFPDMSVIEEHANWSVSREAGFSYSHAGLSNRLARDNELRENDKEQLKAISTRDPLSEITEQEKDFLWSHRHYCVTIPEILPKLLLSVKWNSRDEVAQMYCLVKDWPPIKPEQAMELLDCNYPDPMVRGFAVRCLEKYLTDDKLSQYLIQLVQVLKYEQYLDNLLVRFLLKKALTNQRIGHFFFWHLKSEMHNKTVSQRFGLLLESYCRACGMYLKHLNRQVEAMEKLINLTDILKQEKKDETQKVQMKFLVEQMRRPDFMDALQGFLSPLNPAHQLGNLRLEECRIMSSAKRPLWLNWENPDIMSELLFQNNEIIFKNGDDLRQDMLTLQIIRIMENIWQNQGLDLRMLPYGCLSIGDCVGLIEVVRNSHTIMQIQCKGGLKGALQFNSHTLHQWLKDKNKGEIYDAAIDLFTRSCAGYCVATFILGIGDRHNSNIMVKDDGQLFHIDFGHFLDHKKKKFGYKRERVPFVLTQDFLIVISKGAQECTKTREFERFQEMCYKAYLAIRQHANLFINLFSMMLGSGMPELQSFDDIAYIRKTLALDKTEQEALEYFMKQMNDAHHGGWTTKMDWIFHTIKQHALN
Chain of Sphingosine kinase 1 (Q9NYA1 whole entry): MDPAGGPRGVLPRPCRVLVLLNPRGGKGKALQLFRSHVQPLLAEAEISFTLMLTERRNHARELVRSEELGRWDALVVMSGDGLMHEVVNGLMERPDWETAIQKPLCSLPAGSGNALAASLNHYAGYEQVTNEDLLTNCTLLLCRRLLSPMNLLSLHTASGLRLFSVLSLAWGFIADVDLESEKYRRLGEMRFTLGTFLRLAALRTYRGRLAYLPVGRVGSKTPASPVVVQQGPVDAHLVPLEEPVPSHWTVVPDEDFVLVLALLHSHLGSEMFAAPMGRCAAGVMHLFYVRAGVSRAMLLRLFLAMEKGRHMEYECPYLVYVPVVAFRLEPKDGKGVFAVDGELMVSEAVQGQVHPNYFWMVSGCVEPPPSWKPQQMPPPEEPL
Chain of Phosphatidylinositol 4-kinase alpha (P42356 whole entry): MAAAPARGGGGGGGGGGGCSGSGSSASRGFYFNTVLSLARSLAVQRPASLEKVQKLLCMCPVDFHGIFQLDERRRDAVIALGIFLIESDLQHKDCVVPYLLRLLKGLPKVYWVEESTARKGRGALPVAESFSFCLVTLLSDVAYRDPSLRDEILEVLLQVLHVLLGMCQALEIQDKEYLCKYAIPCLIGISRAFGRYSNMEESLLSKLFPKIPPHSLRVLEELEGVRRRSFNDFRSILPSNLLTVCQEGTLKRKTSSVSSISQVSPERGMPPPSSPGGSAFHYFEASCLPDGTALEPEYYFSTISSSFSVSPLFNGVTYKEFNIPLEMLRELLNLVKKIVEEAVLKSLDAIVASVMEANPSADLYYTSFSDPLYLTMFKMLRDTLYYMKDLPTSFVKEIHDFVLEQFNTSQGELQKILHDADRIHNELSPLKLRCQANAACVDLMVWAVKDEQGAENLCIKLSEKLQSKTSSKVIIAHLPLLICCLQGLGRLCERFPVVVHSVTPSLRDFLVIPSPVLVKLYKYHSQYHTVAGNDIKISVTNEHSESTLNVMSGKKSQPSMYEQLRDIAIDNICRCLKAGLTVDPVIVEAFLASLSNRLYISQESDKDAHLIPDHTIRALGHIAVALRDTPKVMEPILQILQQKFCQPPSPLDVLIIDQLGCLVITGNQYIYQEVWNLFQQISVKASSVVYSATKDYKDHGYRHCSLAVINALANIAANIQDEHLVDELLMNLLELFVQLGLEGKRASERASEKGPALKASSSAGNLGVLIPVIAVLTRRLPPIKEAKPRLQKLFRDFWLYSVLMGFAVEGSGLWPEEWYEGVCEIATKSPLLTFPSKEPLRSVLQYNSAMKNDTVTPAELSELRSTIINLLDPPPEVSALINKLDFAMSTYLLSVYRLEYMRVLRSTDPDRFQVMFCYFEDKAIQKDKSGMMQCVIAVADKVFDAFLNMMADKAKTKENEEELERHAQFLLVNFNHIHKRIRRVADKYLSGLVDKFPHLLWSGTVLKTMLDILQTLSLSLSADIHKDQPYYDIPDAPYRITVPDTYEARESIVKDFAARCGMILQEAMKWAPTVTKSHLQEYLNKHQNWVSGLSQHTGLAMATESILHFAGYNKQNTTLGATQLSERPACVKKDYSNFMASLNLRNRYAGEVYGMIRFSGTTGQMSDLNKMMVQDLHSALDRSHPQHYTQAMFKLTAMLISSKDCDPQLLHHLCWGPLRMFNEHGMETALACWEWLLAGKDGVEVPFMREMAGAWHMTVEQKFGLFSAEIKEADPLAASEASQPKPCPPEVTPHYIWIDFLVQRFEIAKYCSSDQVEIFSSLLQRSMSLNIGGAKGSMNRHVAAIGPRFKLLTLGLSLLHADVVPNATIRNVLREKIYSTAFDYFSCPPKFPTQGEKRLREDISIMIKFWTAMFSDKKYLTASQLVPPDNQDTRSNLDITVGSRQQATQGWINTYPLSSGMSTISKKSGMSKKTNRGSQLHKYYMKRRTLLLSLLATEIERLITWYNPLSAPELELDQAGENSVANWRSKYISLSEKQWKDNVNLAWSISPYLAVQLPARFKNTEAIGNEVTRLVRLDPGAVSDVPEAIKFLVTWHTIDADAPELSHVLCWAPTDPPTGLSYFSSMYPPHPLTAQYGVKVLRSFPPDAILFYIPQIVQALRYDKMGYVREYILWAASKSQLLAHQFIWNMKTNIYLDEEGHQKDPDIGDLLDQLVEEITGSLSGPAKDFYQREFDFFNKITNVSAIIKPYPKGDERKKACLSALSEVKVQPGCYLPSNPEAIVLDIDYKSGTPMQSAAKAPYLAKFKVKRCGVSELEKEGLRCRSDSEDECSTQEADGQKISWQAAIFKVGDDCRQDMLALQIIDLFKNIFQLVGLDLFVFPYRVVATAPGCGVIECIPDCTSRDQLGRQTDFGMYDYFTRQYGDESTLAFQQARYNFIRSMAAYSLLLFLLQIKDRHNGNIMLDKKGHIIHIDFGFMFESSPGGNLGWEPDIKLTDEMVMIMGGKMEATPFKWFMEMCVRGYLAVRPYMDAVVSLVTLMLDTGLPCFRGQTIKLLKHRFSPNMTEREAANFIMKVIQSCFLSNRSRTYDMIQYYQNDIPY
Chain of Phosphatidylinositol 4-kinase beta (Q9UBF8 whole entry, canonical isoform): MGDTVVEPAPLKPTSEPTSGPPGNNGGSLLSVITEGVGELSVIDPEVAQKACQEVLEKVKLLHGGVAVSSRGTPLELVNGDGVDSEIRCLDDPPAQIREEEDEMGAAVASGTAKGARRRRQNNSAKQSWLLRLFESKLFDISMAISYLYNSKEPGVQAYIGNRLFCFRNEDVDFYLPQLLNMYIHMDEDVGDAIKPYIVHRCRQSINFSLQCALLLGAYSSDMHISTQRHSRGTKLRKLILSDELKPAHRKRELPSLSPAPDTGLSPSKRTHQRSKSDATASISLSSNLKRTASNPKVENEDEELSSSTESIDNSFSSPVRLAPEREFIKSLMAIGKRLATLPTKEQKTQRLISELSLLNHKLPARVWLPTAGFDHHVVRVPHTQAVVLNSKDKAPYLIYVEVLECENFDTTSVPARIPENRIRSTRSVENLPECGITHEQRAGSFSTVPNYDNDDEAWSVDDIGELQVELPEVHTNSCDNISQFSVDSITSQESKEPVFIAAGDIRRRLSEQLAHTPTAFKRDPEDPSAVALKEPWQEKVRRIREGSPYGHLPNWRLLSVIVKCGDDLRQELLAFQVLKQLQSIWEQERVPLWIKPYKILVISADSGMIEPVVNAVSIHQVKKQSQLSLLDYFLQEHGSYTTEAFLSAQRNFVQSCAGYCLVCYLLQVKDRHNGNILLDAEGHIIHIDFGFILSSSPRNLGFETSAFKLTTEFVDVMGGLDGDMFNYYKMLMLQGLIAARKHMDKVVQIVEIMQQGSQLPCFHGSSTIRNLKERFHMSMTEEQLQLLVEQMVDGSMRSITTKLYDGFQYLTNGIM

As to `CS(=O)(=O)N1CCN(Cc2cc3nc(-c4cccc5[nH]ncc45)nc(N4CCOCC4)c3s2)CC1` [PICTILISIB], the GI50 amounted to 148 nM with SK-OV-3 and 70.2 nM in the data set with MCF7. Moreover, the inhibition result in data set [1] is “inactive”. Moreover, the inhibition entry in data set [2] is “Active”.
On to `CC(C)=CC(=O)CCC(=O)N1CCN(Cc2cc3nc(-c4cccc5[nH]ncc45)nc(N4CCOCC4)c3s2)CC1`, for which the half-maximal inhibitory concentration (IC50) in data set [3] is over 1000 nM; in data set [4], over 1000 nM; against Sphingosine kinase 2 it was over 1000 nM; in data set [7], over 1000 nM; in data set [8] it was over 1000 nM; in data set [9] it was 166 nM. The results for the half-maximal inhibitory concentration (IC50) (on Sphingosine kinase 1; in [12]; in data set [13]) were over 1000 nM, 240 nM and 3020 nM, respectively. Also, the inhibition result in [5] is “Active”. For the same compound, the outcome in [6] was inactive. Besides, the figures for the concentration for 50% growth inhibition (GI50) in the data set on SK-OV-3 and in the data set on MCF7 were 77.6 nM and 54.7 nM, respectively. Also, the result with Mus musculus [10] and with Mus musculus [11] was Active. The PPB entry with Plasma is on record as “Not Active”.

The GI50 is the concentration giving 50% growth inhibition. Broadly, the IC50 is the concentration needed to halve the response being measured. High values mean weaker potency in that assay, low ones greater potency in that assay.
